According to ChEMBL document CHEMBL1926565, “Synthesis, antiproliferative activities and telomerase inhibition evaluation of novel asymmetrical 1,2-disubstituted amidoanthraquinone derivatives” (Eur J Med Chem, 2012):
Calls of active or inactive are those of the source. The rule behind the calls is not given here.

Columns and labels:
[1] = test system: HCT-15; experiment: Cytotoxicity against human HCT15 cells assessed as cellular growth at 10 uM; assay type: functional
Method in brief: (§1)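 Single-dose screen run by the NCI across its 60-human-tumour-cell-line panel; growth recorded for each cell line.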

[2] = test system: IGROV-1; experiment: Cytotoxicity against human IGROV1 cells assessed as cellular growth at 10 uM; assay type: functional; method in brief: as §1
[3] = Growth of human H1299 cells at 1 uM after 48 hrs by MTT assay; conditions: NCI-H1299, 48 h
[4] = test system: EKVX; experiment: Cytotoxicity against human EKVX cells assessed as cellular growth at 10 uM; assay type: functional; method in brief: as §1
[5] = test system: SF-295; experiment: Cytotoxicity against human SF295 cells assessed as cellular growth at 10 uM; assay type: functional; method in brief: as §1
[6] = test system: NCI-H322M; experiment: Cytotoxicity against human NCI-H322M cells assessed as cellular growth at 10 uM; assay type: functional; method in brief: as §1
[7] = test system: MDA-MB-435; experiment: Cytotoxicity against human MDA-MB-435 cells assessed as cellular growth at 10 uM; assay type: functional; method in brief: as §1
[8] = test system: UO-31; experiment: Cytotoxicity against human UO31 cells assessed as cellular growth at 10 uM; assay type: functional
[9] = test system: HOP-62; experiment: Cytotoxicity against human HOP62 cells assessed as cellular growth at 10 uM; assay type: functional; method in brief: as §1
[10] = test system: HCT-116; experiment: Cytotoxicity against human HCT116 cells assessed as cellular growth at 10 uM; assay type: functional; method in brief: as §1
[11] = test system: SK-MEL-5; experiment: Cytotoxicity against human SK-MEL-5 cells assessed as cellular growth at 10 uM; assay type: functional
[12] = test system: MCF7; experiment: Cytotoxicity against human MCF7 cells assessed as cellular growth at 10 uM; assay type: functional; method in brief: as §1
[13] = test system: TK-10; experiment: Cytotoxicity against human TK10 cells assessed as cellular growth at 10 uM; assay type: functional
[14] = test system: HL-60(TB); experiment: Cytotoxicity against human HL-60(TB) cells assessed as cellular growth at 10 uM; assay type: functional; method in brief: as §1
[15] = test system: HCC 2998; experiment: Cytotoxicity against human HCC2998 cells assessed as cellular growth at 10 uM; assay type: functional; method in brief: as §1
[16] = Growth of human H1299 cells at 10 uM after 48 hrs by MTT assay; conditions: NCI-H1299, 48 h
[17] = test system: A498; experiment: Cytotoxicity against human A498 cells assessed as cellular growth at 10 uM; assay type: functional; method in brief: as §1
[18] = test system: U-251; experiment: Cytotoxicity against human U251 cells assessed as cellular growth at 10 uM; assay type: functional
[19] = test system: ACHN; experiment: Cytotoxicity against human ACHN cells assessed as cellular growth at 10 uM; assay type: functional; method in brief: as §1
[20] = test system: BT-549; experiment: Cytotoxicity against human BT549 cells assessed as cellular growth at 10 uM; assay type: functional; method in brief: as §1
[21] = Growth of human H1299 cells at 100 uM 48 hrs by MTT assay; conditions: NCI-H1299, 48 h
[22] = test system: SK-MEL-2; experiment: Cytotoxicity against human SK-MEL-2 cells assessed as cellular growth at 10 uM; assay type: functional; method in brief: as §1
[23] = test system: SNB-19; experiment: Cytotoxicity against human SNB19 cells assessed as cellular growth at 10 uM; assay type: functional
[24] = test system: NCI-H522; experiment: Cytotoxicity against human NCI-H522 cells assessed as cellular growth at 10 uM; assay type: functional; method in brief: as §1
[25] = target: Telomerase reverse transcriptase (Homo sapiens) (UniProt O14746); experiment: Residual activity of human TERT in H1299 cells at 100 uM after 24 hrs by SEAP reporter gene assay
Telomerase reverse transcriptase (Homo sapiens), sequence (O14746 whole entry): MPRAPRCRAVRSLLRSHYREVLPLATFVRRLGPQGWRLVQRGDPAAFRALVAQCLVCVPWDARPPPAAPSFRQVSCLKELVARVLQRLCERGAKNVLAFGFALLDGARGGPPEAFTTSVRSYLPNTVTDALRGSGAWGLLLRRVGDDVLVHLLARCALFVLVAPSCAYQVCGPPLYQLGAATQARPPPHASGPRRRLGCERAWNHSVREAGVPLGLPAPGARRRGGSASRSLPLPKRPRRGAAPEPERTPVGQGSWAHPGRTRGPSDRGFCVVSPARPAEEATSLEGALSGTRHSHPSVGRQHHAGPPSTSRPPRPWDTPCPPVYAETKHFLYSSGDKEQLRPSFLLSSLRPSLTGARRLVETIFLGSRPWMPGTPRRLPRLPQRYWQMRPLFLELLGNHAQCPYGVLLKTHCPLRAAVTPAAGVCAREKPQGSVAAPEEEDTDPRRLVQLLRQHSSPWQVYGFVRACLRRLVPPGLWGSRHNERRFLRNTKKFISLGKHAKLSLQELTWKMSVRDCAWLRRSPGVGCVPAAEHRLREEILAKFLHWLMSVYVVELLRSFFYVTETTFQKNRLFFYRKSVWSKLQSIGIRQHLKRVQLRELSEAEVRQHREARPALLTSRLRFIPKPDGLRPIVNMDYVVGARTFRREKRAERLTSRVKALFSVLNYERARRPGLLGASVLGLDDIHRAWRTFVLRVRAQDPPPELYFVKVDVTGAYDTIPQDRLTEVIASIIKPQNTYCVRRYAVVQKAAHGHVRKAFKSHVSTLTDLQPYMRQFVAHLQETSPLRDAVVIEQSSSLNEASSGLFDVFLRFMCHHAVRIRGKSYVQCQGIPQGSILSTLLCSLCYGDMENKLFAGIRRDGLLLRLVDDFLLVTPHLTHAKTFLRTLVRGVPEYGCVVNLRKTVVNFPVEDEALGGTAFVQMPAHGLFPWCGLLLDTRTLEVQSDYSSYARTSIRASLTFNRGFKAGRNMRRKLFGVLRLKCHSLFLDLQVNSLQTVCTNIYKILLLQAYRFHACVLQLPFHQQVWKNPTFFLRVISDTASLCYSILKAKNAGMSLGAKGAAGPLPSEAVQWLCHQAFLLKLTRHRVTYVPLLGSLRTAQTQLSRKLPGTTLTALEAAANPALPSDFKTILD

[26] = test system: NCI-H460; experiment: Cytotoxicity against human NCI-H460 cells assessed as cellular growth at 10 uM; assay type: functional; method in brief: as §1
[27] = test system: KM12; experiment: Cytotoxicity against human KM12 cells assessed as cellular growth at 10 uM; assay type: functional; method in brief: as §1
[28] = test system: PC-3; experiment: Cytotoxicity against human PC3 cells after 48 hrs by SRB assay; assay type: functional, cell-based; conditions: PC-3, 48 h
Method in brief: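 PC-3 cells grown in RPMI1640 with 10% FBS at 37 °C, 5% CO₂. Seeded in medium with 5% FBS; after 24 h, one plate fixed with 10% TCA as T₀. Compound or 0.1% DMSO vehicle added for 48 h, then TCA fixation and 0.4% SRB in 1% acetic acid. Dye solubilized in 10 mM Trizma base, absorbance read at 515 nm. IC50 is the concentration giving 50% reduction of the protein gain in controls.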

[29] = test system: NCI/ADR-RES; experiment: Cytotoxicity against human NCI/ADR-RES cells assessed as cellular growth at 10 uM; assay type: functional; method in brief: as §1
[30] = test system: OVCAR-5; experiment: Cytotoxicity against human OVCAR5 cells assessed as cellular growth at 10 uM; assay type: functional; method in brief: as §1
[31] = test system: NCI-H23; experiment: Cytotoxicity against human NCI-H23 cells assessed as cellular growth at 10 uM; assay type: functional; method in brief: as §1
[32] = Cytotoxicity against human Hs 578T cells assessed as cellular growth at 10 uM; assay type: functional; method in brief: as §1
[33] = target: Telomerase reverse transcriptase (Homo sapiens) (UniProt O14746); experiment: Residual activity of human TERT in H1299 cells at 10 uM after 24 hrs by SEAP reporter gene assay
[34] = test system: LOX IMVI; experiment: Cytotoxicity against human LOXIMVI cells assessed as cellular growth at 10 uM; assay type: functional; method in brief: as §1
[35] = test system: Malme-3M; experiment: Cytotoxicity against human MALME-3M cells assessed as cellular growth at 10 uM; assay type: functional; method in brief: as §1
[36] = test system: SW-620; experiment: Cytotoxicity against human SW620 cells assessed as cellular growth at 10 uM; assay type: functional
[37] = test system: SK-MEL-28; experiment: Cytotoxicity against human SK-MEL-28 cells assessed as cellular growth at 10 uM; assay type: functional; method in brief: as §1
[38] = test system: SR; experiment: Cytotoxicity against human SR cells assessed as cellular growth at 10 uM; assay type: functional
[39] = target: Telomerase reverse transcriptase (Homo sapiens) (UniProt O14746); experiment: Residual activity of human TERT in H1299 cells at 1 uM after 24 hrs by SEAP reporter gene assay
[40] = test system: HOP-92; experiment: Cytotoxicity against human HOP92 cells assessed as cellular growth at 10 uM; assay type: functional; method in brief: as §1
[41] = test system: SNB-75; experiment: Cytotoxicity against human SNB75 cells assessed as cellular growth at 10 uM; assay type: functional
[42] = test system: DU-145; experiment: Cytotoxicity against human DU145 cells assessed as cellular growth at 10 uM; assay type: functional; method in brief: as §1
[43] = test system: M14; experiment: Cytotoxicity against human M14 cells assessed as cellular growth at 10 uM; assay type: functional; method in brief: as §1
[44] = test system: MDA-MB-468; experiment: Cytotoxicity against human MDA-MB-468 cells assessed as cellular growth at 10 uM; assay type: functional; method in brief: as §1
[45] = test system: UACC-62; experiment: Cytotoxicity against human UACC62 cells assessed as cellular growth at 10 uM; assay type: functional
[46] = test system: SF-268; experiment: Cytotoxicity against human SF268 cells assessed as cellular growth at 10 uM; assay type: functional; method in brief: as §1
[47] = test system: NCI-H226; experiment: Cytotoxicity against human NCI-H226 cells assessed as cellular growth at 10 uM; assay type: functional; method in brief: as §1
[48] = test system: MDA-MB-231; experiment: Cytotoxicity against human MDA-MB-231 cells assessed as cellular growth at 10 uM; assay type: functional; method in brief: as §1
[49] = test system: CCRF-CEM; experiment: Cytotoxicity against human CCRF-CEM cells assessed as cellular growth at 10 uM; assay type: functional; method in brief: as §1
[50] = target: Telomerase reverse transcriptase (Homo sapiens) (UniProt O14746); experiment: Inhibition of telomerase activity in human H1299 cell free extract at 10 uM by modified TRAP assay
Method in brief: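 TRAP assay using total cell lysate from H1299 lung cancer cells as the telomerase source, with protein measured against BSA standards. Compounds tested at 10 µM. Controls were lysate without inhibitor (positive) and RNase A-treated extract without inhibitor (negative).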

[51] = test system: 786-0; experiment: Cytotoxicity against human 786-0 cells assessed as cellular growth at 10 uM; assay type: functional; method in brief: as §1
[52] = test system: OVCAR-3; experiment: Cytotoxicity against human OVCAR3 cells assessed as cellular growth at 10 uM; assay type: functional; method in brief: as §1
[53] = test system: MOLT-4; experiment: Cytotoxicity against human MOLT4 cells assessed as cellular growth at 10 uM; assay type: functional; method in brief: as §1
[54] = test system: SF-539; experiment: Cytotoxicity against human SF539 cells assessed as cellular growth at 10 uM; assay type: functional; method in brief: as §1
[55] = test system: SN12C; experiment: Cytotoxicity against human SN12C cells assessed as cellular growth at 10 uM; assay type: functional
[56] = test system: HT-29; experiment: Cytotoxicity against human HT-29 cells assessed as cellular growth at 10 uM; assay type: functional; method in brief: as §1
[57] = test system: OVCAR-4; experiment: Cytotoxicity against human OVCAR4 cells assessed as cellular growth at 10 uM; assay type: functional; method in brief: as §1

**Q.** For `O=C(CCl)Nc1ccc2c(c1NC(=O)Cc1ccccc1)C(=O)c1ccccc1C2=O`, which Activity [1] is on record?
**A.** 68.55%

**Q.** And the Activity [2]?
**A.** 41.03%

**Q.** And the growth, % of control at 1 µM [3]?
**A.** 81%

**Q.** What about the Activity [4] of the same molecule?
**A.** 102.08%

**Q.** And the Activity [5]?
**A.** 98.48%

**Q.** And the Activity [6]?
**A.** 104.38%

**Q.** What about the Activity [7] of the same molecule?
**A.** 80.4%

**Q.** What about the Activity [8] of the same molecule?
**A.** 58.19%

**Q.** And the Activity [9]?
**A.** 115.67%

**Q.** And the Activity [10]?
**A.** 67.55%

**Q.** And the Activity [11]?
**A.** 51.32%

**Q.** What about the Activity [12] of the same molecule?
**A.** 51%

**Q.** And the Activity [13]?
**A.** 120.81%

**Q.** And the Activity [14]?
**A.** 41.36%

**Q.** What about the Activity [15] of the same molecule?
**A.** 94.74%

**Q.** What about the growth, % of control at 10 µM [16] of the same molecule?
**A.** 5%

**Q.** And the Activity [17]?
**A.** 91.79%

**Q.** What about the Activity [18] of the same molecule?
**A.** 66.17%

**Q.** What about the Activity [19] of the same molecule?
**A.** 79.64%

**Q.** And the Activity [20]?
**A.** 79.78%

**Q.** And the growth, % of control at 100 µM [21]?
**A.** 3%

**Q.** What about the Activity [22] of the same molecule?
**A.** -6.49%

**Q.** And the Activity [23]?
**A.** 124.27%

**Q.** And the Activity [24]?
**A.** 43.37%

**Q.** And the residual activity [25]?
**A.** 7%

**Q.** What about the Activity [26] of the same molecule?
**A.** 104.5%

**Q.** What about the Activity [27] of the same molecule?
**A.** 80.59%

**Q.** And the IC50 [28]?
**A.** > 20 µM

**Q.** What about the Activity [29] of the same molecule?
**A.** 86.87%

**Q.** What about the Activity [30] of the same molecule?
**A.** 119.04%

**Q.** What about the Activity [31] of the same molecule?
**A.** 64.75%

**Q.** And the Activity [32]?
**A.** 66.65%

**Q.** What about the residual activity [33] of the same molecule?
**A.** 9%

**Q.** And the Activity [34]?
**A.** 36.29%

**Q.** And the Activity [35]?
**A.** 47.07%

**Q.** And the Activity [36]?
**A.** 83.41%

**Q.** What about the Activity [37] of the same molecule?
**A.** 88.68%

**Q.** And the Activity [38]?
**A.** -31.25%

**Q.** And the residual activity [39]?
**A.** 84%

**Q.** What about the Activity [40] of the same molecule?
**A.** 73.63%

**Q.** And the Activity [41]?
**A.** 109.14%

**Q.** What about the Activity [42] of the same molecule?
**A.** 85.83%

**Q.** What about the Activity [43] of the same molecule?
**A.** 87.1%

**Q.** What about the Activity [44] of the same molecule?
**A.** 51.02%

**Q.** And the Activity [45]?
**A.** 59.67%

**Q.** And the Activity [46]?
**A.** 80.14%

**Q.** And the Activity [47]?
**A.** 80.49%

**Q.** What about the Activity [48] of the same molecule?
**A.** 82.04%

**Q.** What about the Activity [49] of the same molecule?
**A.** 33.97%

**Q.** What about the inhibition [50] of the same molecule?
**A.** inactive

**Q.** And the Activity [51]?
**A.** 97.26%

**Q.** What about the Activity [52] of the same molecule?
**A.** 86.38%

**Q.** And the Activity [53]?
**A.** 11.4%

**Q.** What about the Activity [54] of the same molecule?
**A.** 107.09%

**Q.** And the Activity [55]?
**A.** 79.93%

**Q.** And the Activity [56]?
**A.** 88.84%

**Q.** And the Activity [57]?
**A.** 80.4%
